Compound activity: PubChem BioAssay, several laboratories
Hits are enriched below; roughly 2.6% of the tested compounds scored in any of these assays.
Cl transport mod: modulators of human KCC2 chloride dependent transport | B-score of Tl+ flux slope (higher = more flux/activation; lower = inhibition) at 10 µM | KCC2 cells, thallium flux FluoZin-2 fluorescence | Q9H2X9 | hit rate 2.2% among 190,000 | AID 1456;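 active = thallium flux slope and its plate-corrected score both differing from the plate sample mean at a set confidence after two filtering rounds, in either direction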;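 note: slope of fluorescence scaled to starting intensity during 10 to 20 s after thallium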
CHT inh: inhibits the human high affinity choline transporter | CHT-expressing cells, membrane potential dye, choline response; stronger effect = lower value | B-score at 10 µM | hit rate 0.86% among 310,000 | AID 488975;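 active = B-score over 3 SD under the library average, and starting fluorescence ratio not unusually high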;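 note: choline stimulus applied at its EC90 after an EC20 pre-addition; B-score computed on integrated fluorescence ratio after choline addition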
CHT PAM: allosterically activates the human high affinity choline transporter | B-score at 10 µM | hit rate 0.49% among 310,000 | Q9GZV3 | AID 488977 | CHT-expressing cells, membrane potential dye, choline EC20; stronger effect = higher value; LV-AA mutant CHT in HEK293 cells;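 active = initial fluorescence not abnormally high and integrated response B-score, plate-corrected, over 3 SD above library mean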
Rad51 HR inh: Rad51 (human) homologous recombination inhibition. AID 1385. hRad51 DNA strand exchange, fluorescence dequenching. hit rate 0.085% among 200,000. inhibition, % at 10 µM;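 active = inhibition above 40% at the single screening dose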;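 note: 0% = DMSO control wells and 100% = blanks with heterologous ssDNA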
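material = hRad51 filaments on single-stranded DNA | reagent = Donor/quencher-labelled 47-bp dsDNA substrate | compound = 10 µM final, single point | schedule = strand-exchange reaction 15 min at room temperature | measured by = fluorescein emission 520 nm, excitation 485 nm | read-out basis = % inhibition versus plate control and blank means | benchmarks = plate controls and plate blanks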
KCC2 sec1: KCC2 (human) modulation, secondary assay; hit rate 15% among 3,700; AID 1713; HEK293-KCC2, thallium flux, FluoZin2 fluorescence; stronger effect = higher value; normalised thallium flux (F/F0 slope) at 10 µM; shares compounds with Cl transport mod;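 active = thallium flux slope above the same plate's solvent-only control mean plus 3 SD; inconclusive = the two replicate wells disagree; inactive = no significant difference from solvent-only control wells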
KCC2 bumet counter: bumetanide-insensitive thallium flux in KCC2 cells with ouabain, counter-screen; shares compounds with Cl transport mod; HEK293-KCC2 + bumetanide/ouabain, thallium flux FluoZin2; stronger effect = higher value; normalized thallium flux at 10 µM; hit rate 49% among 3,700; AID 1714;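 active = thallium entry rate above the same plate's blocked-transporter control wells by more than 3 SD; inconclusive = the two repeat wells disagree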;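 note: raw slope of fluorescence over initial fluorescence between 10 and 20 s after thallium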
KCC2 sec2: KCC2 (human) modulation, second secondary assay; hit rate 23% among 3,700; HEK293-KCC2, thallium flux FluoZin2 fluorescence; actives lie on both sides; F/F0 rise rate, 10–20 s post-thallium; shares compounds with Cl transport mod; normalized thallium flux at 10 µM;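 active = thallium flux slope more than 3 SD above or below the plate's solvent-only control mean, mostly below; inconclusive = the two repeat wells disagreed; inactive = no significant shift from solvent-only controls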;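 note: raw slope with 0.1% DMSO as baseline and bumetanide as block control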
HEK counter1: acts in parental HEK cells, KCC2 counter-screen; shares compounds with Cl transport mod; thallium flux rate (normalised fluorescence) at 10 µM; HEK293 parental cells, thallium flux FluoZin2, ouabain; baseline-ratio fluorescence slope, 10–20 s after thallium; AID 1716; hit rate 46% among 3,700;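 active = thallium flux rate significantly above the same plate's solvent-only control wells, beyond their mean plus 3 SD; inconclusive = the two replicate wells gave conflicting results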
KCC2 ouabain: KCC2 (human) modulation, ouabain retest. shares compounds with Cl transport mod. HEK293-KCC2, thallium flux FluoZin2 fluorescence; bidirectional: low = inhibitor, high = activator. raw Tl+ flux slope (below DMSO = inhibition, above = activation) at 10 µM. hit rate 48% among 3,700. AID 1717;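 active = thallium flux slope beyond 3 SD from same-plate DMSO control mean in most replicates, usually higher, sometimes lower; inconclusive = repeat tests gave conflicting results; inactive = no significant difference from controls in most replicates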;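 note: slope of initial-normalized fluorescence between seconds 10 and 20 after thallium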
HEK293 Tl flux2: parental HEK flux effect, counter-screen 2 | shares compounds with Cl transport mod | HEK293 parental, thallium flux FluoZin-2 fluorescence slope | thallium flux slope at 10 µM | hit rate 33% among 3,700;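 active = thallium flux slope above the same plate's solvent-control mean plus 3 SD in both duplicate wells; inconclusive = duplicate wells that disagreed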;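 note: run without ouabain in cells lacking the KCC2 cotransporter; slope of fluorescence scaled to its starting value between 10 and 20 s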
The depositor's hits bear a star; i = inactive; ? = inconclusive; · = no result shown.

SMILES | Cl transport mod | CHT inh | CHT PAM | Rad51 HR inh | KCC2 sec1 | KCC2 bumet counter | KCC2 sec2 | HEK counter1 | KCC2 ouabain | HEK293 Tl flux2
CCn1cc(C2=NOC(C(=O)Nc3cc(C)nn3-c3ccccc3)C2)c(C)n1 (stereo not drawn) | 4.55* | i | i | 4.3 | 0.0109 | ? | 0.0339 | 0.00815 | 0.022 | 0.0112
O=C1OC(c2cccs2)=N/C1=C\c1ccc(-c2ccccc2Cl)o1 | · | · | · | 0.3 | 0.00589 | 0.00448 | 0.0282 | 0.00489* | ? | 0.00883
Cn1c(CSCc2ccccc2)nnc1SCC(=O)Nc1nccs1 | 6.22* | i | i | -3.9 | 0.00577 | 0.00396 | 0.0284 | 0.00671 | 0.0168 | 0.00933
Cc1ccc(C(C)C)c(OCc2n[nH]c(=S)o2)c1 | 28.1* | i | i | 2.5 | 0.014 | 0.0432* | ? | 0.0343* | 0.0347* | 0.0339*
O=[N+]([O-])c1ccc(Cl)c(NC2=NCCCCC2)c1 | · | i | i | · | · | · | · | · | · | ·
S=c1[nH]c(-c2ccccc2)cn1/N=C/c1ccccc1Br | 45.6* | i | i | 7.4 | ? | 0.0659* | 0.0632* | 0.0671* | 0.0795* | 0.0466*
Cc1nc(SCC(=O)N(C)Cc2ccco2)c2c(C)c(C)sc2n1 | -1.29 | i | i | -4.0 | · | · | · | · | · | ·
Cc1cccc(NC(=S)NNC(=O)c2ccccc2OC(F)F)c1 | 13.3* | i | i | · | 0.00913 | 0.0265* | 0.0303 | 0.0117* | ? | 0.0111*
CCCc1cc(C(=O)NNC(=S)Nc2cccc(C)c2)cs1 | 31* | i | i | 3.6 | 0.00583 | 0.0829* | 0.0627* | 0.0771* | 0.0652* | 0.0442*
S=C(NCCc1ccccc1)NC1CCCCCC1 | -4.2* | i | i | -4.2 | 0.00584* | ? | 0.0291 | 0.00645 | ? | 0.0106
CCOC(=O)c1sc(-c2ccc(C)cc2)c(C#N)c1C | 5.26* | i | i | -0.9 | 0.00946 | 0.00575 | 0.0307 | 0.0073 | 0.0199 | 0.0104
Cc1ccc(NS(=O)(=O)c2c(C(=O)N3CCCC3)c(C)n(C)c2C)cc1 | · | i | i | · | · | · | · | · | · | ·
O=C(CSc1nnc(NC(=O)c2c(F)cccc2F)s1)NCc1ccc(F)cc1 | · | i | i | · | · | · | · | · | · | ·
COCC(C)NC(=O)CSc1ncnc2sc(-c3ccccc3)cc12 (stereo not drawn) | · | i | i | · | · | · | · | · | · | ·
CCOC(=O)c1nnsc1N | 0.56 | i | i | -7.3 | · | · | · | · | · | ·
COc1ccc(-n2c(SCC(=O)NCC3CCCO3)nc3c([nH]c4ccccc43)c2=O)cc1OC (stereo not drawn) | · | i | i | · | · | · | · | · | · | ·
Cc1cc2nc(SCCOC(=O)Nc3ccc(Cl)cc3)nc(C)c2cc1C | -0.149 | i | i | 2.6 | · | · | · | · | · | ·
O=C(O)c1cc2ccc3cccc4ccc(c1)c2c34 | · | i | i | · | · | · | · | · | · | ·
O=C(NNS(=O)(=O)c1ccc(Cl)cc1)c1sccc1-n1cccc1 | · | i | i | -3.5 | · | · | · | · | · | ·
Cc1cc(C(=O)OCC(=O)Nc2cccc(S(=O)(=O)N(C)C)c2)c2ccccc2n1 | -2.89* | i | i | 1.6 | 0.00886 | 0.006 | 0.0295 | 0.00571* | 0.0188 | 0.00926
Cc1[nH]n(-c2ccccc2)c(=O)c1/C=N/N1C(=O)c2ccc3c4c(ccc(c24)C1=O)CC3 | 11* | i | i | 0.5 | ? | 0.0209* | 0.0319 | 0.0115* | ? | 0.0111
O=C(O)CSc1nc2c(cnn2-c2ccccc2)c(=O)n1-c1ccc(Br)cc1 | -5.57* | i | i | · | 0.00549 | 0.0045 | 0.0217* | ? | 0.0112* | 0.00969
COc1ccc(NC(=O)C2CCCN(CCCc3ccccc3)C2)cc1OCC(C)C (stereo not drawn) | · | i | i | · | · | · | · | · | · | ·
S=C(NCc1cccs1)Nc1ccc(Br)cc1Cl | 4.67* | i | i | 1.8 | 0.00751 | 0.0095* | 0.0312 | 0.0109* | 0.0183 | 0.0124*
COC(=O)c1ccc2c(=O)n(Cc3ccco3)c(SCC(=O)Nc3ccc(C)c(Cl)c3)nc2c1 | 0.00514 | i | i | -2.7 | · | · | · | · | · | ·
SMILES | Cl transport mod | CHT inh | CHT PAM | Rad51 HR inh | KCC2 sec1 | KCC2 bumet counter | KCC2 sec2 | HEK counter1 | KCC2 ouabain | HEK293 Tl flux2
Cn1c(C(=O)OC(C(=O)NC2CCCC2)c2ccncc2)cc2sccc21 (stereo not drawn) | -5.18* | i | i | -9.3 | 0.00677 | ? | 0.025* | 0.0074 | ? | 0.0101
Cc1ccc(NC(=S)N/N=C/c2ccc([N+](=O)[O-])s2)cc1 | 14.8* | i | i | 1.6 | 0.0138* | 0.0467* | 0.0351 | ? | 0.0411* | 0.0197*
CC(C)Sc1n[nH]c(=O)n1-c1cccc(C(F)(F)F)c1 | 0.0557 | i | i | 8.7 | · | · | · | · | · | ·
COc1cccc(C2CC(=O)Nc3cc(OC)c(OC)cc32)c1 (stereo not drawn) | · | i | i | · | · | · | · | · | · | ·
Cc1ccc2c(c1)COc1c3ccc(C(=O)NCC4CC4)cc3nn1-2 | -0.443 | i | i | 9.6 | · | · | · | · | · | ·
COc1ccc(C2CC(=O)Oc3c(C(CCN4CCCC(C)C4)c4ccc(N(C)C)cc4)c(OC)cc(OC)c32)cc1 (stereo not drawn) | 0.0123 | i | i | -4.0 | · | · | · | · | · | ·
CCn1c(=O)cc(OCC(=O)N2CCN(c3cccc(C(F)(F)F)c3)CC2)c2ccccc21 | -1.73 | i | i | 1.2 | 0.00793 | 0.00578 | 0.0283 | 0.00646 | ? | 0.0103
Fc1ccc(NC(=S)Nc2ccc(Cl)cc2Cl)cc1 | 4.46* | i | i | -64.0 | 0.0102 | 0.0417* | 0.0348 | 0.0161* | ? | 0.0131*
Cc1csc(NC(=O)CSc2ccc(-c3ccccc3)nn2)n1 | -5.64* | i | i | 5.5 | 0.0139 | 0.00507 | 0.019* | 0.00684 | 0.0131 | 0.00975
COCCn1c(=S)[nH]c2ccc(N(C)C)cc2c1=O | 3.21* | i | i | 8.0 | 0.00665 | 0.00828* | 0.029 | 0.00951* | 0.0187 | 0.0121*
O=C1c2ccccc2C(=O)N1CCCCN(C(=O)c1cc2ccccc2oc1=O)c1ccc(F)cc1F | -1.68 | i | i | 7.1 | · | · | · | · | · | ·
COC(=O)Nc1ccc(S(=O)(=O)N2CCC(C(=O)N3CCCC(C)C3)CC2)cc1 (stereo not drawn) | 1.08 | i | i | -9.4 | · | · | · | · | · | ·
O=C(CCC(=O)OCC(F)(F)C(F)F)Nc1ccc(Cl)cc1 | 8.28* | i | i | 10.5 | 0.00713 | 0.00513 | ? | 0.00794 | 0.0178 | 0.00979
O=C(NCCN1CCOCC1)c1cc([N+](=O)[O-])cc([N+](=O)[O-])c1 | · | i | i | · | · | · | · | · | · | ·
